Assay results reported in publication PMC3181126 (Journal of medicinal chemistry, 2011).
Values joined by “and” are separate entries in the source; they are usually repeats but may differ in a detail not shown here. Equal values may be shown once.

Columns and labels:
[1] = Fluorescence spectroscopy; assay type: physicochemical; details: for Φ (quantum yield): standard quinine sulfate; for excitation peaks (λexc): approximate values, solvent not stated
Outline: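 Spectra taken in EtOH, CHCl3 and PBS on free bases (hydrochlorides also in EtOH/PBS), with 10 nm excitation/emission bandpass. Emission scanned 300–700 nm; excitation scanned 250–450 or 300–550 nm by compound. Quantum yield was relative to a quinine sulfate standard (reference value 0.546), with absorbance below 0.2 at 347 nm. Spectra were instrument-corrected and integrated, and a refractive-index correction applied.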

[2] = Molar extinction coefficient; assay type: physicochemical; details: EtOH solutions
Outline: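 Absorbance spectra (200–600 nm) of test compound in EtOH at 1–100 μM, in 1 cm quartz cuvettes. ε was obtained by fitting Beer's law to absorbance at the excitation wavelength. Measurements were repeated twice.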

[3] = target: T1, σ2 receptor (Rattus norvegicus, UniProt Q5U3Y7); test: σ2 receptor radioligand binding, [3H]DTG with; details: from Ki σ1 (guinea-pig brain) and Ki σ2 (rat liver)
T1 sequence (Q5U3Y7 1-176): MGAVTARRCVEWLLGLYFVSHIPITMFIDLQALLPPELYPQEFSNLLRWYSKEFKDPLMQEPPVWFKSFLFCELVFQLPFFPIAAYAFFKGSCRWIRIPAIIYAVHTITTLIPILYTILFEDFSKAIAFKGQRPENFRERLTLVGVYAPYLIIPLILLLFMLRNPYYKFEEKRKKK

[4] = tested on: BxPC3 cells; test: Competition of compound 16 by σ2 agonists, flow cytometry; assay type: cell-based, human; details: preloading 45 min at increasing concentrations, then 16 (25 nM) 45 min
[5] = tested on: BxPC3 cells; test: Cell viability at increasing seeding density; assay type: cell-based, human; details: 100 μM, seeding density 1 × 10^5 to 9 × 10^5

Row | Structure (SMILES) | λem ([1]; CHCl3) | λexc ([1]; CHCl3) | Φ (quantum yield) ([1]; CHCl3) | λem ([1]; EtOH, free bases) | λexc ([1]; EtOH, free bases) | Φ (quantum yield) ([1]; EtOH, free bases) | λem ([1]; PBS, free bases) | λexc ([1]; PBS, free bases) | excitation peaks (λexc) [1] | ε (molar extinction coefficient) [2] | σ2 versus σ1 selectivity [3] | effect on mean fluorescence intensity of 16 [4] | cell death versus cell density [5]
1 | COc1cccc2c1CCCC2CCCN1CCN(C2CCN(CCCCCCNc3ccc([N+](=O)[O-])c4nonc34)CC2)CC1 (stereo not shown) [compound 7, 6-[4-[4-[3-(5-Methoxy-1,2,3,4-tetrahydronaphthalen-1-yl]propyl]piperazin-1-yl]piperidino]-N-(7-nitro-2,1,3-benzoxadiazol-4-yl)hexanamine] | 515 nm | 450 nm | 0.17 | 520 nm | 476 nm | 0.08 | 535 nm | 480 nm |  | 14391 L/mol/cm |  |  | 
2 | Fc1cccc(F)c1[C@H]1CC[C@@H](N2CCN(C3CCCCC3)CC2)CC1 [compound 20, cis-1-cyclohexyl-4-[4-(2,6-difluorophenyl)cyclohexyl]piperazine] |  |  |  |  |  |  |  |  |  |  |  | decreased the mean fluorescence intensity of 16 | decreased cell death as the density increased
3 | COc1cccc2c1CCCC2CCCN1CCN(C2CCCCC2)CC1 (stereo not shown) [compound 1, 1-cyclohexyl-4-[3-(5-methoxy-1,2,3,4-tetrahydronaphthalen-1-yl)propyl]piperazine] |  |  |  |  |  |  |  |  |  |  |  | decreased the mean fluorescence intensity of 16 | decreased cell death as the density increased

Second part, led by results:

Row | λem ([1]; CHCl3) | λexc ([1]; CHCl3) | Φ (quantum yield) ([1]; CHCl3) | λem ([1]; EtOH, free bases) | λexc ([1]; EtOH, free bases) | Φ (quantum yield) ([1]; EtOH, free bases) | λem ([1]; PBS, free bases) | λexc ([1]; PBS, free bases) | excitation peaks (λexc) [1] | ε (molar extinction coefficient) [2] | Structure (SMILES) | σ2 versus σ1 selectivity [3] | effect on mean fluorescence intensity of 16 [4] | cell death versus cell density [5]
4 | 512 nm | 450 nm | 0.18 | 520 nm | 465 nm | 0.04 | 520 nm | 460 nm | ~ 335 nm and ~ 450 nm | 6544 L/mol/cm | O=[N+]([O-])c1ccc(NCCOCCOc2cccc3c2CCCC3CCCN2CCN(C3CCCCC3)CC2)c2nonc12 (stereo not shown) [compound 17, 2-[2-[5-[3-(4-Cyclohexylpiperazin-1-yl)propyl]-5,6,7,8-tetrahydronaphthalen-1-yloxy]ethoxy]-N-(7-nitro-2,1,3-benzoxadiazol-4-yl)ethanamine] |  |  | 
5 | 490 nm | 340 nm | 0.30 | 507 nm | 335 nm | 0.20 | 485 nm | 345 nm |  | 4000 L/mol/cm | CN(C)c1cccc2c(S(=O)(=O)NCCCCCCOc3cccc4c3CCCC4CCCN3CCN(C4CCCCC4)CC3)cccc12 (stereo not shown) [compound 18, 5-Dimethylaonaphthalene-1-sulfonic acid 6-[5-[3-(4-cyclohexylpiperazin-1-yl)propyl]-5,6,7,8-tetrahydronaphthalen-1-yloxy]hexanamide] | did not show any σ2 versus σ1 selectivity |  | 
6 | 490 nm | 346 nm | 0.32 | 507 nm | 335 nm | 0.29 | 510 nm | 340 nm | ~ 335 nm and ~ 450 nm | 2600 L/mol/cm | COc1cccc2c1CCCC2CCCN1CCN(C2CCN(CCCCCCNS(=O)(=O)c3cccc4c(N(C)C)cccc34)CC2)CC1 (stereo not shown) [compound 8, 5-Dimethylaonaphthalene-1-sulfonic acid 6-[4-[4-[3-(5-methoxy-1,2,3,4-tetrahydronaphthalen-1-yl)propyl]piperazin-1-yl]piperidino]hexanamide] |  |  | 
